Rows were chosen to be rich in hits. Some 1.5% of all compounds tested hit in one or more screens of this group.
S100A4 inh HTS = S100A4-myosin IIA interaction inhibition; P26447; S100A4/TAMRA-MyoIIA peptide fluorescence polarization; inhibition, % at 10.7 µM; 360,000 tested, 0.14% active;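 active means mean inhibition of at least 70% across replicates, with every replicate also reaching that level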
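assay system = human S100A4 monomer with TAMRA-labelled myosin IIA peptide | also added = labelled myosin peptide probe, 5 nM | incubation = 5 min between mix addition and reading | control set = DMSO and TFP controls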
RAD54 inh = blocks human RAD54 Holliday junction branch migration; Q92698; FAM/BHQ fluorescence; inhibition, % at 10.4 µM; 360,000 tested, 0.14% active; AID 602329;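 active means mean normalized replicate activity at least 40 and at least half of replicates scoring 40 or more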;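 further: 0% = median of neutral control wells and 100% = median of positive control wells; inhibitors cause a drop in the FAM fluorescence signal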
dFosB act-1 = mouse delta FosB homodimer activation. activation, % at 25 µM. 340,000 tested, 0.99% active. P13346. purified delta FosB, TAMRA-CDK5 oligo fluorescence polarization; percent of positive-control signal above neutral wells;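 active means mean activation above about 17%, with every replicate also reaching it, limit read from the data, passing the limit was not always enough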
MLL AF4-AF9 inh = blocks AF4 peptide binding to human AF9. P42568. AlphaScreen, biotin-AF4 peptide binding to FLAG-AF9. inhibition, % at 10 µM. 350,000 tested, 0.47% active. AID 651704;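 active means every replicate reaching a set inhibition limit, whatever the replicate mean, cut at about 25% in these data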;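 further: 0% = plate neutral control median and 100% = total signal loss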
Target sequence (P42568 whole entry, looked up): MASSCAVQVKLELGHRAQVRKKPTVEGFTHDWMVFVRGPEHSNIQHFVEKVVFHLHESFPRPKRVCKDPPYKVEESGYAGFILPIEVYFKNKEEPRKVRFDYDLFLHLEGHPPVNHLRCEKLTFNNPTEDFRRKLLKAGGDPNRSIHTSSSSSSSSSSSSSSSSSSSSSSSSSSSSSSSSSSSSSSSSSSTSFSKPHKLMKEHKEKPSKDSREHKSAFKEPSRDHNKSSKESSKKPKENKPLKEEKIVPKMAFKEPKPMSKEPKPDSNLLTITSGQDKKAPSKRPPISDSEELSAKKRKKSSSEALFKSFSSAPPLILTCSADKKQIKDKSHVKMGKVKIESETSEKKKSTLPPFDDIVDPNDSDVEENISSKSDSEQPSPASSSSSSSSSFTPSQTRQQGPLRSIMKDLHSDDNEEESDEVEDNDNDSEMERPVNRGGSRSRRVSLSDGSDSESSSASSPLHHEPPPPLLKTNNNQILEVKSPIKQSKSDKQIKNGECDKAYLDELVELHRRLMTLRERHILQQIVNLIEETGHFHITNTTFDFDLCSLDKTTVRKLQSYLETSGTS
RAD52 inh = RAD52 (human) annealing inhibition | recombinant RAD52 DNA annealing, FRET fluorescence | inhibition, % at 18.7 µM | 360,000 tested, 0.46% active | AID 651710;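 active means every replicate showing at least 50% inhibition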
dFosB act-2 = delta FosB (mouse) homodimer activation | shares compounds with dFosB act-1 | purified delta FosB, TAMRA-CDK5 oligo fluorescence polarization; normalised: neutral wells 0, positive control 100 | activation, % at 24.9 µM | 2,400 tested, under 10 active | AID 588690;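 active means highest replicate activation at or above 34% and every replicate reaching that threshold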;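 further: higher polarization means more probe DNA bound by delta FosB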
* = called active by the depositor; . = no result given.

SMILES	S100A4 inh HTS	RAD54 inh	dFosB act-1	MLL AF4-AF9 inh	RAD52 inh	dFosB act-2
C[C@H](CO)N1C[C@H](C)[C@H](CN(C)Cc2ccc(C(=O)O)cc2)OCc2ccccc2-c2ccccc2C1=O	30	-3	.	-3	15	.
CCOC(=O)c1ccc(S(=O)(=O)NNC(=O)COc2ccc(C)cc2)cc1	-8	.	61*	-5	-11	4
Cc1ccc(S(=O)(=O)N2CCN(C(=O)COC(=O)/C=C/c3ccc([N+](=O)[O-])cc3)CC2)c(C)c1	-6	5	24*	1	-13	-3
N#Cc1c(SCC(=O)Nc2ccccc2)nsc1SCC(=O)Nc1ccccc1	20	.	25*	-1	-5	0
COc1ccccc1C(=O)N1C[C@H]2[C@@H](c3ccccc31)[C@H](CO)N2C(=O)C1CCCCC1	0	-1	.	-3	10	.
O=C1CC(=C(c2ccccc2)c2ccccc2)C(=O)N1CCCN1CCN(c2cccc(Cl)c2)CC1	.	4	-4	.	.	.
CN(C)CCCN(C(=O)c1ccc(C(=O)c2ccccc2)cc1)c1nc2ccc(F)cc2s1	-4	13	30*	17	49	0
Cc1ccc2nc(NC(=O)c3ccc(Cl)s3)sc2c1	-3	-2	26*	2	-14	-1
CCCCN(CCCNC(=O)Cn1nc(CC)n2c(cc3sc(C)cc32)c1=O)Cc1ccccc1	-4	17	35*	3	-4	1
O=C(c1ccccc1)N1CC(=O)N2[C@H](CO)[C@H](c3ccc(C#CCC4CCCC4)cc3)[C@@H]2C1	-19	.	.	2	-9	.
CN(CC(=O)Nc1cccc(Cl)c1)S(=O)(=O)c1ccc2c(c1)n(C)c(=O)c(=O)n2C	0	-1	46*	2	-16	0
O=C(Nc1ccc(-n2ccc(C(F)(F)F)n2)cc1)Nc1cccc(Cl)c1	-3	.	29*	.	-9	6
CC1CCc2sc(C(=O)NC3CCN(Cc4ccccc4)CC3)cc2C1 (stereo unspecified)	-1	-10	-14	6	-6	.
COc1ccc(NC(=O)Cn2cc(C(=O)c3ccco3)c3ccccc32)cc1	.	9	45*	.	.	2
COc1ccc2c3c([nH]c2c1)[C@H](CO)N(C(=O)c1cccnc1)CC31CN(C(=O)NC(C)C)C1	5	.	.	1	-8	.
O=C1CC(=C2c3ccccc3-c3ccccc32)C(=O)N1CCCCN1CCN(c2ccccc2)CC1	.	-6	33*	.	.	3
O=C(CSCC(=O)Nc1cccc2ccccc12)Nc1cccc2ccccc12	2	-3	49*	-98	-23	3
CC(=O)Nc1cc(-c2cccc(C(=O)NCCN(C)C)c2)cn2c(-c3ccc(F)c(Cl)c3)cnc12	-5	17	.	9	41	.
OC[C@H]1[C@H](c2ccc(C#Cc3ccccc3F)cc2)[C@H]2CN(CC3CCOCC3)CCCCN21	-11	7	.	10	17	.
O=C(Nc1ccc(NC(=O)c2ccc3c(c2)OCCO3)cc1)c1ccccc1	-1	13	35*	-1	-10	1
O=C(Nc1ccc(Br)cn1)c1ccc2nccnc2c1	.	.	43*	.	.	0
C/C(=N\N=C(/N)SC1CC(=O)N(c2ccc(Cl)c(Cl)c2)C1=O)c1cccs1 (stereo unspecified)	-7	10	25*	-4	-14	3
Cc1cc2cc(C(c3nnnn3Cc3ccco3)N3CCCCC3)c(=O)[nH]c2cc1C (stereo unspecified)	.	3	-3	.	.	.
O=C1C=C(N(CCO)Cc2ccccc2)c2ccccc2C1=O	.	-2	-13	.	.	.
COC(=O)c1cn(NC(=O)Cc2c(F)cccc2Cl)c(=O)c2ccccc12	1	.	-8	1	-11	.
COc1ccc2nc(NC(=O)CS(=O)(=O)Cc3ccccc3)sc2c1	-7	2	74*	0	-8	-2
C[C@@H]1CN([C@H](C)CO)C(=O)c2cc(NS(=O)(=O)c3ccc(F)cc3)ccc2O[C@@H]1CN(C)Cc1ccc(C(=O)O)cc1	8	-8	.	2	-8	.
